The text below walks through data of the RNAGym collection of RNA variant scans (doi:10.1126/science.aae0568).

The labels stand for the following.
B1: tRNA (parent)
chain: GUUCCGUUGGCGUAAUGGUAACGCGUCUCCCUCCUAAGGAGAAGACUGCGGGUUCGAGUCCCGUACGGAACG

Fewer inactive variants are shown than the library holds.

Variants of B1 are the subject of the data set. Kind of data set: yeast fitness relative to wild type (ratio to wild type); higher = fitter; tRNA-Arg(CCU), competitive growth, 37 C, YPD. The method, boiled down: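 Amplicons of the tRNA-Arg(CCU) gene were sequenced, 100-nucleotide paired-end, from the start population and from each end population of a pooled yeast competition. The competition, in six parallel replicates, lasted 24 hours in YPD at 37°C. Fitness relative to wild type was calculated from changes in genotype frequencies. Genotypes had to have ≥ 100 starting reads, and estimates < 0.5 were set to 0.5.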
Consider C22G G44C A70C, for which the yeast fitness was 0.553.

As to C22G C27G C31G C61G A69U, the yeast fitness is 0.62. A21U U35C G51C: the yeast fitness was no more than 0.5. For the variant C22G C60A, the yeast fitness is 0.679.

As for C22G A37G A45C G51U, the yeast fitness is no more than 0.5.

Take C22G C31G C61U: the yeast fitness worked out at 0.587. With C22G C55U U59A A65C the figure was no more than 0.5; with C22G C31G G67A, 0.615; with C22G C34A A36U, 0.656. With C22G C27U U35C G39C A42C G48A the figure was no more than 0.5. Then C22A C60A, with 0.659; and C22A C27G G41A C62A, with 0.655. Take C22G C27G U59C C61U C62U G68U: the yeast fitness was no more than 0.5. With C22A G41A C46U C66U the figure was 0.716; with C22A C30U C31G A57C A65C A70C, no more than 0.5. With C22A C31A U53C A57C C60U the figure was no more than 0.5; with C22A G50C A65G, no more than 0.5; with C22G C31U U64C, 0.748. Then C22A C49U G51C, with no more than 0.5. Turning to C22A C49U C55A, the yeast fitness was 0.656. With C22A U35A G58A the figure was no more than 0.5; with C22A C30U C49U C66U, 0.601. With C22A U28C G67A the figure was 0.538. Then C22G C29A, with 0.662. Turning to C22A C24G A36C, the yeast fitness was no more than 0.5.

C22G C27G C31G C49U C61G A69U: the yeast fitness stood at 0.534. Regarding C22A C27U, the yeast fitness stood at 0.976. With C22A G41C A65C the figure was no more than 0.5; with C22A C24G A36G G39C G56A, no more than 0.5. Then C22A C31G G41C G63C A70U, with no more than 0.5. Then A21U G68U, with 0.752.

As for C22A A45C U54C, the yeast fitness turned out to be 0.522. Regarding C22G U26A, the yeast fitness came to 1.08. Consider C22A U35G, for which the yeast fitness stood at 0.631. Then C22G A36C G68C, with no more than 0.5; and C22G G25C A37G, with no more than 0.5; and C22G C49U C62G, with 0.558. With C22G C31A A43G A69U the figure was no more than 0.5; with C22G C29A G63A, 0.553; with C22G C24U A43C A70U, no more than 0.5. With C22G C34U the figure was 0.696. In the case of C22G G58A, the yeast fitness was 1.07. With A21U G44C G58A A65G the figure was no more than 0.5. Consider C22G A36C U47A, for which the yeast fitness was 0.552. As to C22G C24G A45C G63C, the yeast fitness amounted to 0.563.

As for C22A C24G A65U A69C, the yeast fitness is no more than 0.5. For C22A G25A A69C, the yeast fitness was 0.784. With C22G C34A G67U the figure was no more than 0.5.

Take A21U G38C A43U G50A A65C: the yeast fitness was no more than 0.5. On to A21U G23C C62A, for which the yeast fitness is no more than 0.5. With C22G G48C A69C the figure was 0.589; with C22G U26A C29G A70U, 0.591. With C22A A57U the figure was 0.606; with C22G C49G G68C, 0.529. With C22A C61A the figure was 0.611. As for C22G C24A G38A, the yeast fitness came to 0.544. With C22G C27G C31G C49A G52A the figure was no more than 0.5; with C22G G50C A57G, no more than 0.5; with C22G A45G C49U A70U, no more than 0.5. Take C22G C66U: the yeast fitness amounted to 0.896. With C22A C24A the figure was 0.54; with C22G C27G U59C C62U G68U, 0.529; with C22G C29A A45U, 0.615. With C22G A45C G52C A57U, the yeast fitness is 0.549. In the case of C22A C31G C46A C49U U54C G68A, the yeast fitness came out at 0.581. Then C22G C34A A42G C66A, with no more than 0.5; and C22G G41A A43C G51C C66U G67U, with no more than 0.5; and C22A C24U C30U C31G, with 0.531. With A21U G48C the figure was 0.586; with A21U G48C C55A C66U, no more than 0.5. Then C22G C31U C49U C61A, with no more than 0.5; and C22G G48C G67C, with no more than 0.5; and C22G C29A U53A C66U, with no more than 0.5.

Regarding C22A G23A C33U A42U A69U, the yeast fitness is no more than 0.5. With C22G C27U C62A A65G the figure was no more than 0.5. Then C22G C34A G58A C66A, with no more than 0.5; and C22G G23C A42U C62A, with no more than 0.5. Then C22G C24G C55G, with no more than 0.5; and C22G C29G C46U G63A A70U, with no more than 0.5. Turning to C22G A45U G48C C49G, the yeast fitness is no more than 0.5. Then C22G C24A C27U U59A, with no more than 0.5; and A21U U28G G56A, with no more than 0.5; and C22A C33G A43C C49U U64C, with no more than 0.5.

With C22A C24G A69U, the yeast fitness was no more than 0.5. With C22G G50A the figure was 0.837; with A21U G67U, 0.742; with A21U G67C, 0.645. Take C22A U26A C66U: the yeast fitness came to 0.582.

As for C22A A65U, the yeast fitness came out at 0.849. With C22G C24A G38A G44C U59A, the yeast fitness is no more than 0.5. As for A21U U54A C61U, the yeast fitness was no more than 0.5. Then C22A C31U C34G, with 0.536.

Consider C22A C29U C55U, for which the yeast fitness was 0.579. Take C22G A43G C55U U64G: the yeast fitness is no more than 0.5.

Take C22A U53C: the yeast fitness was 0.764. With C22G C29G G41C the figure was no more than 0.5. Then C22G G68A, with 0.813.

Regarding C22A C31G U35C, the yeast fitness was no more than 0.5. With C22A U32C A37C A65G the figure was no more than 0.5; with C22G G23C C27A U28C C60A, no more than 0.5.

C22A C33G A43C: the yeast fitness was determined as 0.55.

Take C22G C31G C66U: the yeast fitness stood at 0.64.

Regarding C22A C29G G58A G67C, the yeast fitness is no more than 0.5.

For the variant C22A C29U U53A C66U, the yeast fitness is no more than 0.5. Then C22G G52A, with 0.772; and C22A U26A, with 0.949; and C22G C30U U54C, with 0.554.

C22A C29U C62G: the yeast fitness was no more than 0.5. With C22G G25C U35C A37G A65U the figure was no more than 0.5; with C22G G39A G67C, 0.526. With C22A A40C G50C G67C the figure was no more than 0.5; with C22A A36G, 0.8. C22A A40G C60G A70G: the yeast fitness is no more than 0.5.

For A21U G44A, the yeast fitness was 0.782.

Regarding C22G C49G C66A, the yeast fitness is no more than 0.5.

Consider C22G C55U, for which the yeast fitness turned out to be 0.739. With C22A C29G C61U the figure was no more than 0.5; with C22G G44C C55U, 0.564. As to A21U G52A C62G, the yeast fitness is no more than 0.5. Then C22G C24A G38A G67A, with 0.531; and C22G C31U U53A, with no more than 0.5; and A21U U54A G56C A70G, with 0.576. Then C22A G39C A43U U53C U54A, with no more than 0.5; and C22G A45C C61U A65G, with no more than 0.5. Then C22G C33G A36U, with no more than 0.5; and C22G C27G C29G C34A A43U, with no more than 0.5; and A21U G48C C55A C66G G67C, with 0.526. With C22A U26A C29G C34G G50C U64C, the yeast fitness was no more than 0.5. With C22G C27G the figure was 0.597; with A21U U54C, 0.703. With C22G C34U A43C A69U the figure was no more than 0.5. Then C22G C29G G68C, with no more than 0.5; and C22G A45U, with 0.712. In the case of C22A C30U C31G C61U A69C, the yeast fitness is no more than 0.5.

For the variant C22G C31G C49U U54G, the yeast fitness stood at 0.568.

As for A21U G25A G56C, the yeast fitness was no more than 0.5. With C22G C31U C61G the figure was 0.614. Then C22A G25A U64A, with 0.629.

Take C22G A42G C60A: the yeast fitness is no more than 0.5.

Take A21U U28A A40U C55A A70G: the yeast fitness was no more than 0.5. As for C22A G63C A65C, the yeast fitness is no more than 0.5.

In the case of C22G C31G C62U G68C, the yeast fitness is no more than 0.5.

For the variant A21U G50C C61G A70U, the yeast fitness is no more than 0.5.

As to C22G C27G C31G, the yeast fitness stood at 0.571. C22G G25C U26C C27G A40G: the yeast fitness is no more than 0.5.

Take C22A C24U G58C C62G: the yeast fitness is no more than 0.5. Then C22G G25A G41C A57U, with no more than 0.5; and C22G C30G C55A, with no more than 0.5; and C22G C34A A36U A42C C46G, with no more than 0.5.

Take C22A C27G G38C A43C C66U A69G: the yeast fitness is no more than 0.5.

As to C22G C33G, the yeast fitness came out at 0.685.

C22A C24G U32C C34U: the yeast fitness was no more than 0.5.

For the variant C22G A40C, the yeast fitness is 0.68. With C22A U26A A36U G56C C60G the figure was no more than 0.5; with C22A C24G U53A, no more than 0.5. With C22G C31G C49U the figure was 0.605; with C22A G23C C34U A36G A40U G67A, no more than 0.5; with C22A U32C C66U, 0.503. With C22G C30G C33G A37U C61G the figure was 0.683; with C22A G68U, 0.825; with C22A G68A, 0.869. As for C22A G68C, the yeast fitness was 0.822. Then C22A A45C, with 0.665. Then A21U U32C A45U G67C, with no more than 0.5. Take C22A C24G G56C: the yeast fitness came out at 0.786. With C22G G41A G48C G68C the figure was no more than 0.5; with C22G C49G C62G, no more than 0.5.
